The text below walks through data of ChEMBL document CHEMBL1275410, “Synergy between polyethylenimine and different families of antibiotics against a resistant clinical isolate of Pseudomonas aeruginosa” (2008).

≈ marks a conversion by molar mass, not a printed value. Calls of active or inactive are those of the source. No cut-off for these calls is given here.

Common to all, as to format: functional
The subject of test [1] is Pseudomonas aeruginosa. The test can be described thus: FIC index, ratio of MIC for Pseudomonas aeruginosa 100609 in presence of 250 ug/ml polyethylenimine to MIC for Pseudomonas aeruginosa 100609.
For test [2], the system named is Pseudomonas aeruginosa. Kind of test: Antibacterial activity against Pseudomonas aeruginosa 100609 assessed as reduction in bacterial count at 0.25 times MIC after 9 hrs by time-kill assay in presence of 250 ug/ml polyethylenimine relative to control. The procedure, abridged:
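Time-kill assay: TSB was seeded from a 17-h preculture to 5 × 10^7 CFU/ml (set by OD660). Antibiotic was at 25% of MIC, with PEI at a final 250 nM (legend gives 250 μg/ml). Controls were PEI alone, antibiotic alone and bacteria alone. Viable counts on LB agar were taken at 0, 1.5, 3, 6 and 9 h, in triplicate. Synergy was a ≥2.0 mean log10 CFU/ml drop versus antibiotic alone.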

Test [3] relates to Pseudomonas aeruginosa. Kind of test: Antibacterial activity against Pseudomonas aeruginosa 100609 after 20 hrs by broth microdilution assay. The procedure, abridged:
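Broth microdilution in TSB per CLSI: a 5 × 10^5 CFU/ml inoculum (OD660 0.02) was added to serial twofold antibiotic dilutions. Plates were shaken at 37°C for 20 h. MIC was the lowest concentration with no visible growth, determined in triplicate.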

The test system of test [4] is Pseudomonas aeruginosa. The test can be described thus: FIC index, ratio of MIC for Pseudomonas aeruginosa 25619 in presence of 250 ug/ml polyethylenimine to MIC for Pseudomonas aeruginosa 25619. An outline of the steps:
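Checkerboard combination of PEI (mean MW 10 kDa) with antibiotic against P. aeruginosa ATCC 25619, in TSB inoculated at about 5 × 10^5 CFU/ml, run in triplicate. ΣFIC was derived from the combination; 0.5 to 2.0 is read as indifference and ≥4.0 as antagonism.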

Where [5] appears, read: Pseudomonas aeruginosa, 100609, 20 h.

For the compound `O=C(N[C@H](CO)[C@H](O)c1ccc([N+](=O)[O-])cc1)C(Cl)Cl` [CHLORAMPHENICOL], the “fractional inhibitory concentration index (FICI)” value in the test on Pseudomonas aeruginosa [1] stood at 0.41. For the same compound, in the test with Pseudomonas aeruginosa [2], the “fold change (FC)” value came to 100000. Further, inhibition of growth in the test on Pseudomonas aeruginosa [3] (setting [5]) (MIC) required 100 µg/mL (≈ 309 µM).
Turning to `CO[C@H]1/C=C/O[C@@]2(C)Oc3c(C)c(O)c4c(O)c(c(/C=N/N5CCN(C)CC5)c(O)c4c3C2=O)NC(=O)/C(C)=C\C=C\[C@H](C)[C@H](O)[C@@H](C)[C@@H](O)[C@@H](C)[C@H](OC(C)=O)[C@@H]1C` [RIFAMPIN], the “fractional inhibitory concentration index (FICI)” value in the test on Pseudomonas aeruginosa [1] is listed as 0.05. The “fold change (FC)” value in the test on Pseudomonas aeruginosa [2] stood at 100000. In the test on Pseudomonas aeruginosa [3] (setting [5]), this compound showed an MIC of 20 µg/mL (≈ 24.3 µM).
On to `CC1COc2c(N3CCN(C)CC3)c(F)cc3c(=O)c(C(=O)O)cn1c23` (centres undefined) [OFLOXACIN], for which the “fractional inhibitory concentration index (FICI)” value in the test on Pseudomonas aeruginosa [1] was 1. In the test with Pseudomonas aeruginosa [3] (setting [5]), this compound had an MIC of 10 µg/mL (≈ 27.7 µM).
In the test on Pseudomonas aeruginosa [3] (setting [5]), `CC1(C)S[C@@H]2[C@H](NC(=O)[C@H](C(=O)O)c3ccsc3)C(=O)N2[C@H]1C(=O)O` [TICARCILLIN] came in with an MIC of 1120 µg/mL (≈ 2910 µM).
`CCn1cc(C(=O)O)c(=O)c2cc(F)c(N3CCNCC3)cc21` [NORFLOXACIN]: the “fractional inhibitory concentration index (FICI)” value with Pseudomonas aeruginosa [1] was determined as 0.68. The compound further yielded an MIC against Pseudomonas aeruginosa [3] (setting [5]) of 15 µg/mL (≈ 47 µM).
As to `CC(C)(O/N=C(\C(=O)N[C@@H]1C(=O)N2C(C(=O)[O-])=C(C[n+]3ccccc3)CS[C@H]12)c1csc(N)n1)C(=O)O` [CEFTAZIDIME], the “fractional inhibitory concentration index (FICI)” value came to 0.04 with Pseudomonas aeruginosa [1] and 0.09 with Pseudomonas aeruginosa [4]. Besides, the “fold change (FC)” value in the test on Pseudomonas aeruginosa [2] was found to be 100000. In the test with Pseudomonas aeruginosa [3] (setting [5]), it took 400 µg/mL (≈ 732 µM) to inhibit growth (MIC).
As for `CN(C)[C@@H]1C(O)=C(C(N)=O)C(=O)[C@@]2(O)C(O)=C3C(=O)c4c(O)cccc4[C@@](C)(O)[C@H]3C[C@@H]12` [TETRACYCLINE], the “fractional inhibitory concentration index (FICI)” value in the test with Pseudomonas aeruginosa [1] worked out at 1. This compound gave a minimal inhibitory concentration (MIC) against Pseudomonas aeruginosa [3] (setting [5]) of 20 µg/mL (≈ 45 µM).
As for `CC1(C)S[C@@H]2[C@H](NC(=O)C(C(=O)O)c3ccccc3)C(=O)N2[C@H]1C(=O)O` (some centres undefined) [CARBENICILLIN], inhibition of growth in the test on Pseudomonas aeruginosa [3] (setting [5]) (MIC) required 2240 µg/mL (≈ 5920 µM).
Turning to GENTAMICIN, the fractional inhibitory concentration index (FICI) in the test on Pseudomonas aeruginosa [1] is 1.72. 1120 µg/mL was the least that counted as inhibitory in the test on Pseudomonas aeruginosa [3] (MIC).
Turning to `O=C(O)c1cn(C2CC2)c2cc(N3CCNCC3)c(F)cc2c1=O` [CIPROFLOXACIN], the “fractional inhibitory concentration index (FICI)” value in the test on Pseudomonas aeruginosa [1] is listed as 1. The same compound returned a minimal inhibitory concentration (MIC) against Pseudomonas aeruginosa [3] (setting [5]) of 30 µg/mL (≈ 90.5 µM).
Consider `CO/N=C(\C(=O)N[C@@H]1C(=O)N2C(C(=O)O)=C(COC(C)=O)CS[C@H]12)c1csc(N)n1` [CEFOTAXIME], for which the “fractional inhibitory concentration index (FICI)” value in the test with Pseudomonas aeruginosa [1] was 0.14. This compound also yielded an MIC with Pseudomonas aeruginosa [3] (setting [5]) of 960 µg/mL (≈ 2110 µM).
Take `NC[C@@H]1O[C@@H](O[C@H]2[C@H](O)[C@@H](O[C@H]3O[C@H](CO)[C@@H](O)[C@H](N)[C@H]3O)[C@H](N)C[C@@H]2N)[C@@H](O)[C@H](O)[C@H]1O` [KANAMYCIN A]: the “fractional inhibitory concentration index (FICI)” value with Pseudomonas aeruginosa [1] amounted to 1.21. This compound also had an MIC in the test with Pseudomonas aeruginosa [3] (setting [5]) of 1600 µg/mL (≈ 3300 µM).
For POLYMYXIN B, the fractional inhibitory concentration index (FICI) in the test on Pseudomonas aeruginosa [1] came to 2.01. Moreover, the result in the test on Pseudomonas aeruginosa [2] was inactive. Also, inhibition of growth in the test with Pseudomonas aeruginosa [3] (MIC) required 5 µg/mL.
On to `CC[C@H]1OC(=O)[C@H](C)[C@@H](O[C@H]2C[C@@](C)(OC)[C@@H](O)[C@H](C)O2)[C@H](C)[C@@H](O[C@@H]2O[C@H](C)C[C@H](N(C)C)[C@H]2O)[C@](C)(O)C[C@@H](C)C(=O)[C@H](C)[C@@H](O)[C@]1(C)O` [ERYTHROMYCIN], for which the “fractional inhibitory concentration index (FICI)” value in the test on Pseudomonas aeruginosa [1] was 1. In the test on Pseudomonas aeruginosa [3] (setting [5]), this compound displayed a minimal inhibitory concentration (MIC) of 140 µg/mL (≈ 191 µM).
With `CO[C@@H]1[C@@H](OC(N)=O)[C@@H](O)[C@H](Oc2ccc3c(O)c(NC(=O)c4ccc(O)c(CC=C(C)C)c4)c(=O)oc3c2C)OC1(C)C` [NOVOBIOCIN], the fractional inhibitory concentration index (FICI) amounted to 0.1 in the test with Pseudomonas aeruginosa [1] and 0.35 with Pseudomonas aeruginosa [4]. Also, the “fold change (FC)” value in the test on Pseudomonas aeruginosa [2] turned out to be 100000000. The compound also yielded an MIC in the test on Pseudomonas aeruginosa [3] (setting [5]) of 1600 µg/mL (≈ 2610 µM).
As for `CCN1CCN(C(=O)N[C@@H](C(=O)N[C@@H]2C(=O)N3[C@@H]2SC(C)(C)[C@@H]3C(=O)O)c2ccccc2)C(=O)C1=O` [PIPERACILLIN], the lowest concentration to inhibit growth against Pseudomonas aeruginosa [3] (setting [5]) (MIC) was 40 µg/mL (≈ 77.3 µM).
As to `NC[C@H]1O[C@H](O[C@H]2[C@H](O)[C@@H](O[C@H]3O[C@H](CO)[C@@H](O)[C@H](N)[C@H]3O)[C@H](N)C[C@@H]2N)[C@H](N)C[C@@H]1O` [TOBRAMYCIN], in the test on Pseudomonas aeruginosa [1], the “fractional inhibitory concentration index (FICI)” value came out at 4.81. Further, in the test with Pseudomonas aeruginosa [3] (setting [5]), the lowest concentration to inhibit growth (MIC) was 50 µg/mL (≈ 107 µM).
`CC1(C)S[C@@H]2[C@H](NC(=O)[C@H](N)c3ccccc3)C(=O)N2[C@H]1C(=O)O` [AMPICILLIN] displayed an MIC with Pseudomonas aeruginosa [3] (setting [5]) of 2240 µg/mL (≈ 6410 µM).
As to COLISTIN, the fractional inhibitory concentration index (FICI) in the test with Pseudomonas aeruginosa [1] came to 2.01. The compound further registered a minimum inhibitory concentration (MIC) with Pseudomonas aeruginosa [3] of 5 µg/mL.
For the compound `CN[C@H](CC(C)C)C(=O)N[C@H]1C(=O)N[C@@H](CC(N)=O)C(=O)N[C@H]2C(=O)N[C@H]3C(=O)N[C@H](C(=O)N[C@H](C(=O)O)c4cc(O)cc(O)c4-c4cc3ccc4O)[C@H](O)c3ccc(c(Cl)c3)Oc3cc2cc(c3O[C@@H]2O[C@H](CO)[C@@H](O)[C@H](O)[C@H]2O[C@H]2C[C@](C)(N)[C@H](O)[C@H](C)O2)Oc2ccc(cc2Cl)[C@H]1O` [VANCOMYCIN], in the test on Pseudomonas aeruginosa [1], the “fractional inhibitory concentration index (FICI)” value was determined as 3.4. Besides, in the test with Pseudomonas aeruginosa [2], the outcome was inactive. Further, the MIC against Pseudomonas aeruginosa [3] (setting [5]) is 1120 µg/mL (≈ 773 µM).
